# Experiments:
# Format in all cases: functional
# OVCAR-8 = test: Cytotoxicity against human OVCAR8 cells after 48 hrs by sulforhodamine B assay; settings: OVCAR-8, 48 h, read-out: LC50 (the source's name)
# Outline: (§1)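 NCI 60 human tumour cell line panel run to the NCI protocol. GI50, TGI and LC50 come from log concentration vs % growth inhibition curves for each cell line. Lines insensitive at the top concentration are reported with ">".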
# UACC-257 = test: Cytotoxicity against human UACC257 cells after 48 hrs by sulforhodamine B assay; settings: UACC-257, 48 h, read-out: LC50 (the source's name)
# MDA-MB-468 = test: Growth inhibition of human MDA-MB-468 cells after 48 hrs by sulforhodamine B assay; settings: MDA-MB-468, 48 h
# Outline: (§2)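 GI50, TGI and LC50 were derived from log concentration versus % growth inhibition curves for each cell line. GI50 is the concentration giving a 50% decrease in net cell growth. Insensitive lines are reported as greater than the highest concentration.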
# LOX IMVI = test: Cytotoxicity against human LOXIMVI cells after 48 hrs by sulforhodamine B assay; settings: read-out: LC50 (the source's name); outline: as §1
# SF-268 [1] = test: Growth inhibition of human SF268 cells after 48 hrs by sulforhodamine B assay; settings: SF-268, 48 h; outline: as §2
# HOP-62 [2] = test: Growth inhibition of human HOP62 cells after 48 hrs by sulforhodamine B assay; settings: HOP-62, 48 h
# Outline: (§3)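 From log concentration versus % growth curves, GI50 (50% decrease in net growth), TGI (total growth inhibition) and LC50 (net 50% loss of initial cells) are derived for each line.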
# NCI-H23 = test: Growth inhibition of human NCI-H23 cells after 48 hrs by sulforhodamine B assay; settings: NCI-H23, 48 h; outline: as §2
# HT-29 [3] = test: Cytotoxicity against human HT-29 cells after 48 hrs by sulforhodamine B assay; settings: HT-29, 48 h, read-out: LC50 (the source's name); outline: as §1
# Malme-3M [4] = test: Growth inhibition of human MALME-3M cells after 48 hrs by sulforhodamine B assay; outline: as §2
# T47D [5] = test: Cytotoxicity against human T47D cells after 48 hrs by sulforhodamine B assay; settings: read-out: LC50 (the source's name)
# DU-145 [6] = test: Cytotoxicity against human DU145 cells after 48 hrs by sulforhodamine B assay; settings: DU-145, 48 h, read-out: LC50 (the source's name); outline: as §1
# PC-3 = test: Cytotoxicity against human PC3 cells after 48 hrs by sulforhodamine B assay; settings: PC-3, 48 h, read-out: LC50 (the source's name); outline: as §1
# HOP-62 [7] = test: Cytotoxicity against human HOP62 cells after 48 hrs by sulforhodamine B assay; settings: HOP-62, 48 h, read-out: LC50 (the source's name); outline: as §1
# SW-620 [8] = test: Growth inhibition of human SW620 cells after 48 hrs by sulforhodamine B assay; settings: SW-620, 48 h
# Outline: (§4)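 NCI 60-cell panel five-dose assay. GI50, TGI and LC50 are derived from log concentration versus % growth inhibition curves. Cell lines insensitive at the top concentration are given a ">" prefix.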
# SR = test: Cytotoxicity against human SR cells after 48 hrs by sulforhodamine B assay; settings: read-out: LC50 (the source's name)
# TK-10 = test: Cytotoxicity against human TK10 cells after 48 hrs by sulforhodamine B assay; settings: TK-10, 48 h, read-out: LC50 (the source's name)
# NCI-H226 = test: Cytotoxicity against human NCI-H226 cells after 48 hrs by sulforhodamine B assay; settings: NCI-H226, 48 h, read-out: LC50 (the source's name); outline: as §1
# SW-620 [9] = test: Cytotoxicity against human SW620 cells after 48 hrs by sulforhodamine B assay; settings: SW-620, 48 h, read-out: LC50 (the source's name)
# SN12C = test: Cytotoxicity against human SN12C cells after 48 hrs by sulforhodamine B assay; settings: read-out: LC50 (the source's name); outline: as §1
# EKVX = test: Growth inhibition of human EKVX cells after 48 hrs by sulforhodamine B assay; outline: as §3
# HCC 2998 [10] = test: Cytotoxicity against human HCC2998 cells after 48 hrs by sulforhodamine B assay; settings: HCC 2998, 48 h, read-out: LC50 (the source's name); outline: as §1
# NCI/ADR-RES = test: Cytotoxicity against human NCI/ADR-RES cells after 48 hrs by sulforhodamine B assay; settings: read-out: LC50 (the source's name); outline: as §1
# K562 = test: Growth inhibition of human K562 cells after 48 hrs by sulforhodamine B assay; settings: K562, 48 h; outline: as §3
# MDA-MB-435 = test: Cytotoxicity against human MDA-MB-435 cells after 48 hrs by sulforhodamine B assay; settings: MDA-MB-435, 48 h, read-out: LC50 (the source's name); outline: as §1
# HT-29 [11] = test: Growth inhibition of human HT-29 cells after 48 hrs by sulforhodamine B assay; settings: HT-29, 48 h; outline: as §3
# HL-60(TB) = test: Growth inhibition of human HL-60(TB) cells after 48 hrs by sulforhodamine B assay; settings: HL-60, 48 h
# OVCAR-4 = test: Growth inhibition of human OVCAR4 cells after 48 hrs by sulforhodamine B assay; settings: OVCAR-4, 48 h; outline: as §2
# DU-145 [12] = test: Growth inhibition of human DU145 cells after 48 hrs by sulforhodamine B assay; settings: DU-145, 48 h; outline: as §3
# U-251 = test: Growth inhibition of human U251 cells after 48 hrs by sulforhodamine B assay; settings: U-251, 48 h; outline: as §4
# NCI-H322M = test: Cytotoxicity against human NCI-H322M cells after 48 hrs by sulforhodamine B assay; settings: read-out: LC50 (the source's name); outline: as §1
# SF-268 [13] = test: Cytotoxicity against human SF268 cells after 48 hrs by sulforhodamine B assay; settings: SF-268, 48 h, read-out: LC50 (the source's name); outline: as §1
# A498 = test: Growth inhibition of human A498 cells after 48 hrs by sulforhodamine B assay; settings: A498, 48 h; outline: as §3
# NCI-H522 = test: Cytotoxicity against human NCI-H522 cells after 48 hrs by sulforhodamine B assay; settings: NCI-H522, 48 h, read-out: LC50 (the source's name); outline: as §1
# Malme-3M [14] = test: Cytotoxicity against human MALME-3M cells after 48 hrs by sulforhodamine B assay; settings: read-out: LC50 (the source's name); outline: as §1
# HCC 2998 [15] = test: Growth inhibition of human HCC2998 cells after 48 hrs by sulforhodamine B assay; settings: HCC 2998, 48 h; outline: as §3
# T47D [16] = test: Growth inhibition of human T47D cells after 48 hrs by sulforhodamine B assay; outline: as §4
# HCT-15 = test: Growth inhibition of human HCT15 cells after 48 hrs by sulforhodamine B assay; settings: HCT-15, 48 h; outline: as §3
# NCI-H460 = test: Cytotoxicity against human NCI-H460 cells after 48 hrs by sulforhodamine B assay; settings: NCI-H460, 48 h, read-out: LC50 (the source's name); outline: as §1
compound,measurement,setting,value
CC(C)CCC[C@@H](C)[C@H]1CC[C@H]2C3=CC[C@@H]4C(=O)C=CC(=O)[C@@H]4[C@@H]3CC[C@]12C,CC50,OVCAR-8,> 8120 nM
same,CC50,UACC-257,> 100000 nM
same,GI50,MDA-MB-468,215 nM
same,TGI,MDA-MB-468,462 nM
same,CC50,LOX IMVI,> 4100 nM
same,GI50,SF-268 [1],566 nM
same,TGI,SF-268 [1],> 100000 nM
same,GI50,HOP-62 [2],630 nM
same,TGI,HOP-62 [2],> 100000 nM
same,GI50,NCI-H23,147 nM
same,CC50,HT-29 [3],> 100000 nM
same,GI50,Malme-3M [4],399 nM
same,TGI,Malme-3M [4],2000 nM
same,CC50,T47D [5],> 100000 nM
same,CC50,DU-145 [6],> 100000 nM
same,CC50,PC-3,> 100000 nM
same,CC50,HOP-62 [7],> 100000 nM
same,GI50,SW-620 [8],141 nM
same,CC50,SR,> 100000 nM
same,CC50,TK-10,> 100000 nM
same,CC50,NCI-H226,> 100000 nM
same,CC50,SW-620 [9],> 100000 nM
same,CC50,SN12C,> 100000 nM
same,GI50,EKVX,545 nM
same,TGI,EKVX,> 100000 nM
same,CC50,HCC 2998 [10],> 100000 nM
same,CC50,NCI/ADR-RES,> 100000 nM
same,GI50,K562,249 nM
same,TGI,K562,> 100000 nM
same,CC50,MDA-MB-435,> 100000 nM
same,GI50,HT-29 [11],839 nM
same,TGI,HT-29 [11],> 100000 nM
same,GI50,HL-60(TB),153 nM
same,GI50,OVCAR-4,159 nM
same,TGI,OVCAR-4,498 nM
same,GI50,DU-145 [12],632 nM
same,TGI,DU-145 [12],> 100000 nM
same,GI50,U-251,94 nM
same,TGI,U-251,1230 nM
same,CC50,NCI-H322M,> 100000 nM
same,CC50,SF-268 [13],> 100000 nM
same,GI50,A498,384 nM
same,TGI,A498,1120 nM
same,CC50,NCI-H522,> 100000 nM
same,CC50,Malme-3M [14],> 100000 nM
same,GI50,HCC 2998 [15],274 nM
same,TGI,HCC 2998 [15],855 nM
same,GI50,T47D [16],337 nM
same,TGI,T47D [16],> 100000 nM
same,GI50,HCT-15,212 nM
same,CC50,NCI-H460,> 100000 nM

# Source: ChEMBL document CHEMBL1806372, “Cytotoxic ring A-modified steroid analogues derived from Grundmann's ketone” (Eur J Med Chem, 2011)
